Laboratory results taken from ChEMBL document CHEMBL1123397, “Antiarrhythmic activity of 17 beta-aminoestratrienes. Comparison of 3-ols and 3-acetates with the corresponding 3-(3-amino-2-hydroxypropyl) ethers” (1986).
≈ marks a conversion by molar mass, not a printed value. Calls of active or inactive are those of the source. The rule behind the calls is not given here.

Columns and labels:
[1] = system: Rattus norvegicus; assay: Effect on heart rate after isoprenaline induced tachycardia in the anesthetized rat at 2 mg/kg dose; type: functional
How it was run: (§1)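 Same ligation protocol in anaesthetised male Wistar rats. Heart rate was taken from the lead II ECG at three points: just before i.v. drug or vehicle, 14 min after it (just before isoprenaline 10 μg/kg), and 1 min after isoprenaline. Pre vs post rates and isoprenaline responses vs controls were compared by Student's t test. Mean ± SEM of 7-12 observations.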

[2] = system: Rattus norvegicus; assay: Effective dose that antagonized arrhythmias evoked by coronary artery ligation in the rat was measured at 1.0 mg/kg dose; type: functional
[3] = system: Rattus norvegicus; assay: Antagonism of Ventricular Fibrilloflutter (VF) evoked by coronary artery ligation in the rat measured at 2 mg/kg dose; type: functional, Heart
How it was run: (§2)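 Male Wistar rats, anaesthetised and artificially ventilated, with left thoracotomy; silk suture under main left coronary artery. After stabilization, test drug or vehicle i.v.; 14 min later isoprenaline 10 μg/kg; 1 min after that the ligature was tightened and VF incidence recorded over 30 min. Carotid pressure and lead II ECG monitored continuously. 7-12 animals per group.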

[4] = organism: Rattus norvegicus; assay: Maximum increase in heart rate evoked by isoprenaline.; type: functional
How it was run: (§3)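 Test drug or vehicle was given i.v., and isoprenaline (10 µg/kg) 14 min later. Heart rate was read from the lead II ECG just before drug, at 14 min (pre-isoprenaline) and 1 min after isoprenaline. Compared by Student's t test; 7–12 animals per group; mean ± SEM.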

[5] = system: Rattus norvegicus; assay: Compound was tested for antagonism of Ventricular Fibrilloflutter (VF) evoked by coronary artery ligation in the rat measured at 1 mg/kg dose; type: functional, Heart; how it was run: as §2
[6] = system: Rattus norvegicus; assay: Mean change in heart rate recorded 14 min after the administration of compound.; type: functional; how it was run: as §3
[7] = organism: Cavia porcellus; assay: Concentration required to reduce maximum following frequencu (MFF) of isolated guinea pig atria by 25%; type: functional
How it was run: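 Guinea pig left atria in an organ bath of Krebs solution at 35 °C, gassed with carbogen, electrically driven, isometric contractions recorded. Drugs added cumulatively; maximum following frequency determined 6 min after each concentration. Concentration reducing MFF by 25% (EC25) calculated from six preparations.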

[8] = system: Rattus norvegicus; assay: Compound was tested for antagonism of Ventricular Fibrilloflutter (VF) evoked by coronary artery ligation in the rat measured at 0.5 mg/kg dose; type: functional, Heart; how it was run: as §2
[9] = organism: Mus musculus; assay: ED 50 value against aconitine-induced arrhythmias in mice; IA is Inactive; type: functional, organism-based
How it was run: (§4)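 Anaesthetised mice were given test compound intraperitoneally, then aconitine intravenously to induce arrhythmia. At least three doses were tested in separate groups (n = 6-10). ED50 is the dose raising the arrhythmogenic aconitine dose 50% above the control requirement.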

[10] = system: Rattus norvegicus; assay: Effect on heart rate before isoprenaline induced tachycardia in the anesthetized rat at 2 mg/kg dose; type: functional; how it was run: as §3
[11] = system: Rattus norvegicus; assay: Effect on heart rate on 1 min post isoprenaline induced tachycardia in the anesthetized rat at 2.0 mg/kg dose.; type: functional; how it was run: as §3
[12] = system: Rattus norvegicus; assay: Compound that antagonized arrhythmias evoked by coronary artery ligation in the rat was measured at 1.0 mg/kg dose; type: functional; how it was run: as §2
[13] = organism: Cavia porcellus; assay: Compound was tested for antiarrhythmic activity (time taken to reach 50% repolarization) in guinea pig atria at 4(ug/mL) concentration; type: functional, Heart
How it was run: (§5)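 Guinea pig left atria pinned in a recording chamber, superfused with carbogen-gassed Krebs solution at 35 ± 0.5 °C and electrically stimulated. Transmembrane action potentials were recorded with conventional microelectrodes, giving RMP, AP height, APD50, APD90 and maximum rate of depolarization. Values are mean ± SEM from n cells across five preparations.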

[14] = organism: Cavia porcellus; assay: Compound was tested for antiarrhythmic activity expressed as resting membrane potential (RMP) in guinea pig atria at 4 ug/mL concentration; type: functional; details: Heart; how it was run: as §5
[15] = organism: Cavia porcellus; assay: Compound was tested for antiarrhythmic activity (maximum rate of phase 0 depolarization- MRD) in guinea pig atria at 2(ug/mL) concentration; type: functional, Heart; how it was run: as §5
[16] = organism: Cavia porcellus; assay: Compound was tested for antiarrhythmic activity (time taken to reach 90% repolarization) in guinea pig atria at 8(ug/mL) concentration; type: functional, Heart; how it was run: as §5
[17] = organism: Cavia porcellus; assay: Compound was tested for antiarrhythmic activity (time taken to reach 90% repolarization) in guinea pig atria at 2(ug/mL) concentration; type: functional, Heart; how it was run: as §5
[18] = organism: Cavia porcellus; assay: Compound was tested for antiarrhythmic activity expressed as action potential height (AP) in guinea pig atria at 8(ug/mL) concentration; type: functional, Heart; how it was run: as §5
[19] = organism: Cavia porcellus; assay: Compound was tested for antiarrhythmic activity (time taken to reach 50% repolarization) in guinea pig atria at 2(ug/mL) concentration; type: functional, Heart; how it was run: as §5
[20] = organism: Cavia porcellus; assay: Compound was tested for antiarrhythmic activity expressed as action potential height (AP) in guinea pig atria at 2(ug/mL) concentration; type: functional, Heart; how it was run: as §5
[21] = organism: Cavia porcellus; assay: Compound was tested for antiarrhythmic activity (maximum rate of phase 0 depolarization- MRD) in guinea pig atria at 4(ug/mL) concentration; type: functional, Heart; how it was run: as §5
[22] = organism: Cavia porcellus; assay: Compound was tested for antiarrhythmic activity (maximum rate of phase 0 depolarization- MRD) in guinea pig atria at 8(ug/mL) concentration; type: functional, Heart; how it was run: as §5
[23] = organism: Rattus norvegicus; assay: Maximum increase in heart rate evoked by isoprenaline; type: functional; how it was run: as §3
[24] = organism: Cavia porcellus; assay: Compound was tested for antiarrhythmic activity (time taken to reach 50% repolarization) in guinea pig atria at 8(ug/mL) concentration; type: functional, Heart; how it was run: as §5
[25] = organism: Cavia porcellus; assay: Compound was tested for antiarrhythmic activity (time taken to reach 90% repolarization) in guinea pig atria at 4(ug/mL) concentration; type: functional, Heart; how it was run: as §5
[26] = organism: Cavia porcellus; assay: Compound was tested for antiarrhythmic activity expressed as resting membrane potential (RMP) in guinea pig atria at 8 ug/mL concentration; type: functional; details: Heart; how it was run: as §5
[27] = system: Rattus norvegicus; assay: Effect of teh compound on heart rate on 1 min post isoprenaline induced tachycardia in the anesthetized rat at 2.0 mg/kg dose.; type: functional; how it was run: as §1
[28] = organism: Cavia porcellus; assay: Compound was tested for antiarrhythmic activity expressed as resting membrane potential (RMP) in guinea pig atria at 2 ug/mL concentration; type: functional; details: Heart; how it was run: as §5
[29] = organism: Cavia porcellus; assay: Compound was tested for antiarrhythmic activity expressed as action potential height (AP) in guinea pig atria at 4(ug/mL) concentration; type: functional, Heart; how it was run: as §5
[30] = organism: Mus musculus; assay: ED 50 value against aconitine-induced arrhythmias in mice; type: functional; how it was run: as §4
[31] = system: Rattus norvegicus; assay: Effective dose that antagonized arrhythmias evoked by coronary artery ligation in the rat was measured at 2.0 mg/kg dose; type: functional
[32] = system: Rattus norvegicus; assay: Compound was tested for antagonism of Ventricular Fibrilloflutter (VF) evoked by coronary artery ligation in the rat measured at 0.05 mg/kg dose; type: functional, Heart; how it was run: as §2
[33] = system: Rattus norvegicus; assay: Effective dose that antagonized arrhythmias evoked by coronary artery ligation in the rat was measured at 0.01 mg/kg dose; type: functional
[34] = system: Rattus norvegicus; assay: Compound was tested for antagonism of Ventricular Fibrilloflutter (VF) evoked by coronary artery ligation in the rat measured at 0.01 mg/kg dose; type: functional, Heart; details: dose 0.1 mg/kg; in the assay text read “0.1 mg/kg” for “0.01 mg/kg”; how it was run: as §2
[35] = system: Rattus norvegicus; assay: Effect on heart rate after isoprenaline induced tachycardia in the anesthetized rat at 1 mg/kg dose; type: functional; how it was run: as §1
[36] = system: Rattus norvegicus; assay: Effect on heart rate before isoprenaline induced tachycardia in the anesthetized rat at 1 mg/kg dose; type: functional; how it was run: as §1
[37] = system: Rattus norvegicus; assay: Effect on heart rate on 1 min post isoprenaline induced tachycardia in the anesthetized rat at 1.0 mg/kg dose.; type: functional; how it was run: as §3
[38] = system: Rattus norvegicus; assay: Compound that antagonized arrhythmias evoked by coronary artery ligation in the rat was measured at 0.05 mg/kg dose; type: functional; how it was run: as §2
[39] = system: Rattus norvegicus; assay: Effect on heart rate on 1 min post isoprenaline induced tachycardia in the anesthetized rat at 1 mg/kg dose.; type: functional; how it was run: as §3

Compound: CN(C)C1[C@H](O)C[C@H]2[C@@H]3CCc4cc(OCC(O)CNC(C)(C)C)ccc4[C@H]3CC[C@]12C (stereo partly drawn)
- Heart rate [1]: 325 beats min-1
- ED50 [2]: 0.5 mg/kg
- VF [3]: 0%
- Increase [4]: 4.6%
- VF [5]: 38%
- Change [6]: -17.3%
- EC25 [7]: 17.1 µg/mL (≈ 38.5 µM)
- VF [8]: 44%
- ED50 [9]: inactive
- Heart rate [10]: 393 beats min-1
- Heart rate [11]: 340 beats min-1

Compound: CC(C)NCC(O)COc1ccc2c(c1)CC[C@@H]1[C@@H]2CC[C@]2(C)C(N(C)C)[C@H](O)C[C@@H]12 (stereo partly drawn)
- ED50 at 1 mg/kg [12]: < 1 mg/kg
- APD50 [13]: 20.7 ms
- Heart rate [1]: 366 beats min-1
- RMP [14]: 70.4 mV
- MRD [15]: 139.5 V s-1
- APD90 [16]: 64.9 ms
- APD90 [17]: 69.8 ms
- AP [18]: 79.5 mV
- APD50 [19]: 26 ms
- VF [5]: 13%
- AP [20]: 83.8 mV
- Change [6]: -7.1%
- MRD [21]: 124 V s-1
- EC25 [7]: 13.7 µg/mL (≈ 31.8 µM)
- MRD [22]: 139.3 V s-1
- ED50 [9]: inactive
- Increase [23]: 0%
- APD50 [24]: 19.5 ms
- APD90 [25]: 64.8 ms
- Heart rate [10]: 394 beats min-1
- RMP [26]: 69.1 mV
- Heart rate [27]: 366 beats min-1
- RMP [28]: 71 mV
- AP [29]: 81.6 mV

Compound: CN(C)C1CC[C@H]2[C@@H]3CCc4cc(O)ccc4[C@H]3CC[C@]12C (stereo partly drawn)
- EC25 [7]: 1.65 µg/mL (≈ 5.51 µM)
- ED50 [30]: 4.4 mg/kg

Compound: CNC1CC[C@H]2[C@@H]3CCc4cc(OCC(O)CNC(C)C)ccc4[C@H]3CC[C@]12C (stereo partly drawn)
- Heart rate [1]: 315 beats min-1
- Increase [4]: 1%
- Change [6]: -22.6%
- EC25 [7]: 11.9 µg/mL (≈ 29.7 µM)
- ED50 [9]: inactive
- Heart rate [10]: 407 beats min-1
- Heart rate [27]: 318 beats min-1

Compound: CNC1CC[C@H]2[C@@H]3CCc4cc(OCC(O)CNC(C)(C)C)ccc4[C@H]3CC[C@]12C (stereo partly drawn)
- Heart rate [1]: 335 beats min-1
- VF [3]: 0%
- Increase [4]: 0%
- Change [6]: -13.4%
- EC25 [7]: 25.8 µg/mL (≈ 62.2 µM)
- ED50 [9]: inactive
- ED50 at 2 mg/kg [31]: < 2 mg/kg
- Heart rate [10]: 387 beats min-1
- Heart rate [11]: 335 beats min-1

Compound: CN(C)C1CC[C@H]2[C@@H]3CCc4cc(OCC(O)CNC(C)(C)C)ccc4[C@H]3CC[C@]12C (stereo partly drawn)
- VF [32]: 38%
- ED50 [33]: 0.05 mg/kg
- Increase [4]: 3.4%
- VF [5]: 0%
- Change [6]: -6.9%
- EC25 [7]: 24.1 µg/mL (≈ 56.2 µM)
- ED50 [9]: inactive
- VF [34]: 25%
- Heart rate [35]: 363 beats min-1
- Heart rate [36]: 390 beats min-1
- Heart rate [37]: 376 beats min-1

Compound: CNC1CC[C@H]2[C@@H]3CCc4cc(O)ccc4[C@H]3CC[C@]12C (stereo partly drawn)
- EC25 [7]: 2.09 µg/mL (≈ 7.32 µM)
- ED50 [30]: 8.2 mg/kg

Compound: CCCNCC(O)COc1ccccc1C(=O)CCc1ccccc1 (stereo not drawn) [PROPAFENONE]
- Increase [4]: 13.8%
- Change [6]: -11.7%
- EC25 [7]: 1.85 µg/mL (≈ 5.42 µM)
- ED50 [38]: 0.7 mg/kg
- ED50 [30]: 24.3 mg/kg
- Heart rate [35]: 391 beats min-1
- Heart rate [39]: 445 beats min-1
- Heart rate [36]: 443 beats min-1

Compound: CC(C)NCC(O)COc1ccc2c(c1)CC[C@@H]1[C@@H]2CC[C@]2(C)C(N(C)C)CC[C@@H]12 (stereo partly drawn)
- VF [3]: 14%
- Increase [4]: 1.6%
- VF [5]: 29%
- Change [6]: -4.4%
- EC25 [7]: 16.1 µg/mL (≈ 38.8 µM)
- ED50 [9]: inactive
- ED50 at 2 mg/kg [31]: < 1 mg/kg
- Heart rate [35]: 387 beats min-1
- Heart rate [36]: 405 beats min-1
- Heart rate [37]: 393 beats min-1

Compound: CNC1[C@H](O)C[C@H]2[C@@H]3CCc4cc(OCC(O)CNC(C)C)ccc4[C@H]3CC[C@]12C (stereo partly drawn)
- EC25 [7]: 21 µg/mL (≈ 50.4 µM)
- ED50 [9]: inactive

Compound: CC(=O)Oc1ccc2c(c1)CC[C@@H]1[C@@H]2CC[C@]2(C)C(N(C)C)[C@H](O)C[C@@H]12 (stereo partly drawn)
- EC25 [7]: 0.99 µg/mL (≈ 2.77 µM)
- ED50 [30]: 6.5 mg/kg
